Assay outcomes as filed in PubChem.
Only some compounds are listed: those with a hit (about 0.79% of all), similar ones and a draw of the others.
PKA-R2B act = activators of PKA-R2B holoenzyme, primary screen, biochemical, fluorescence polarization, Cy5-IP20, human; cAMP-dependent protein kinase catalytic subunit beta (Homo sapiens) + cAMP-dependent …; 340,000 tested, 0.079% active; PKA-R2B holoenzyme dissociation; R2B truncated from residue 108, S112A mutant; 0% DMSO only, 100% 113 µM cGMP; activation, % at 11.4 µM;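 active = activation above a cutoff set at the mean over all compounds plus 3 SD, cut at about 18% in these data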;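 note: higher means more holoenzyme dissociation and a rise in polarization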
Rin1 Abl inh = inhibitors of Rin1-Abl protein binding, primary screen, biochemical, TR-FRET | Tyrosine-protein kinase ABL1 (Homo sapiens) + Ras and Rab interactor 1 (Homo sapiens), … | inhibition, % at 7.35 µM | 360,000 tested, 0.4% active | AID 588664, 2011; in the data active = inhibition above about 5%, passing the limit was not always enough
PKA-R1A act = activators of PKA-R1A holoenzyme, primary screen, biochemical, fluorescence polarization, Cy5-IP20, bovine R1A, mouse PKAc. cAMP-dependent protein kinase type I-alpha regulatory subunit (Bos taurus) + …. 340,000 tested, 0.083% active. activation, % at 11.4 µM. PKA-R1A dissociation; scaled: DMSO 0%, 113 µM cGMP 100%;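 active = percent activation above the mean of all tested compounds plus 3 SD, cut at about 19% in these data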;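 note: higher means more PKAc released from R1A so a rise in polarization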
UCH37 DUB inh = inhibitors of human UCH37 deubiquitinase, primary screen, biochemical, Ub-AMC cleavage, fluorescence | Ubiquitin carboxyl-terminal hydrolase isozyme L5 (Homo sapiens), Q9Y5K5 | purified proteasome/UCH37 | inhibition, % (concentration not given with the values) | 330,000 tested, 0.33% active | AID 588478, 2011;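 active = mean inhibition over replicate wells above about 20%, limit read from the data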;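 note: 0% = compound-free wells with enzyme and 100% = wells lacking proteasome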
Target sequence (Q9Y5K5 whole entry, looked up): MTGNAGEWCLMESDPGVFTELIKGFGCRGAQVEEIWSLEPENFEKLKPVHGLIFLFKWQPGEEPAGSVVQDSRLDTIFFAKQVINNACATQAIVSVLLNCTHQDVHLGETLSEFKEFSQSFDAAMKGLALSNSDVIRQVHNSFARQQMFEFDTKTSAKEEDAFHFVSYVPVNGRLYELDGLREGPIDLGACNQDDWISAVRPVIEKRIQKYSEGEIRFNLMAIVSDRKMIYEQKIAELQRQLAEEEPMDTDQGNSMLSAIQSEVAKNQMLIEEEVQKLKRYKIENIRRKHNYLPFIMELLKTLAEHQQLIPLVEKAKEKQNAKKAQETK
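Reagent: Ub-AMC substrate; assay system: Proteasome-associated human UCH37 deubiquitinase; controls: no-proteasome and no-compound wells; read-out: % inhibition of Ub-AMC cleavage fluorescence; timing: 30 min preincubation with enzyme, 25 min cleavage at room temperature; signal: AMC fluorescence from Ub-AMC cleavage, excitation 355 nm, emission 460 nm; buffer or medium: Tris-HCl pH 7.4 plus ovalbumin, ATP-MgCl2, DTT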
R2B FP artifact = fluorescence polarization artefacts, biochemical, artefact control for PKA-R2B activator project; AID 504796, 2011; activation, % at 11.4 µM; 270 tested, 6% active; FP artifact counterscreen; shares compounds with PKA-R2B act; in the data active = activation above about 20%;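 note: Cy5 labelled IP20 peptide probe with compound but no PKA protein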
PKA-R2B confirm = activators of PKA-R2B holoenzyme, confirmation, biochemical, fluorescence polarization, human; 270 tested, 9% active; shares compounds with PKA-R2B act; PKA-R2B complex, activation; activation, % at 11.4 µM; in the data active = activation above about 19%
R1A FP artifact = FP signal interference without PKA proteins, confirmation, artefact control for PKA-R1A activator project, biochemical, fluorescence polarization, triplicate | shares compounds with PKA-R1A act | Cy5-IP20 peptide alone, fluorescence polarization artifact counterscreen | activation, % at 11.4 µM | 280 tested, 7% active;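 active = mean activation over triplicate runs exceeds the adjusted cutoff derived for the parent primary screen, cut at about 19% in these data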;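 note: no PKA protein present so any polarization rise reflects compound interference; 0% = tracer peptide mix alone and 100% = mix with added PKA catalytic subunit; higher means stronger polarization artifact and likely false positive in parent screen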
PKA-R1A act conf = activators of PKA-R1A holoenzyme, confirmation, biochemical, fluorescence polarization, Cy5-IP20, triplicate | shares compounds with PKA-R1A act | PKA-R1A holoenzyme dissociation | activation, % at 11.4 µM | 280 tested, 9% active | AID 504800, 2011;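 active = mean activation over replicate wells exceeds the adjusted hit threshold taken from the earlier primary screen, cut at about 20% in these data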;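 note: 0% = holoenzyme mix with DMSO only and 100% = cGMP-activated control wells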
Target sequence (P00514 whole entry, looked up): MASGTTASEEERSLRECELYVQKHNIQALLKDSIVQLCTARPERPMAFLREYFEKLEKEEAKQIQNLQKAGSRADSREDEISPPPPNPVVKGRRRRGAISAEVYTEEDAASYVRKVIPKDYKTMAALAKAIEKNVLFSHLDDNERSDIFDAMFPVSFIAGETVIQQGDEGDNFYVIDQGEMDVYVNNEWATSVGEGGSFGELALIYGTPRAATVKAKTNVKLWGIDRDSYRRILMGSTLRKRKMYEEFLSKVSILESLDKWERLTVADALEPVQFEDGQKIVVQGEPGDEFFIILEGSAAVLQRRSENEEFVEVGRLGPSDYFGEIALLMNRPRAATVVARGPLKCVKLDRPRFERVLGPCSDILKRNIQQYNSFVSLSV
UCH37 confirm = retest of human UCH37 deubiquitinase inhibitors, confirmation, biochemical, Ub-AMC cleavage rate, fluorescence; Proteasome-bound UCH37; inhibition, % at 20 µM; shares compounds with UCH37 DUB inh; 480 tested, 27% active;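 active = average inhibition over replicates above about 50%, so the earlier screening hit is confirmed, limit read from the data; inactive = the rest, counted as false positives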;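 note: based on cleavage rate fitted by regression over a 30 min kinetic read; 0% = proteasome plus Ub-AMC and 100% = Ub-AMC without proteasome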
Rin1-Abl confirm = Rin1-Abl binding inhibitor retest, confirmation, biochemical, TR-FRET; shares compounds with Rin1 Abl inh; purified proteins; 1,300 tested, 49% active; inhibition, % at 7.35 µM
GFP quencher = GFP fluorescence inhibitors and quenchers, artefact control for Rin1-Abl interaction inhibitor project, biochemical | shares compounds with Rin1 Abl inh | inhibitors/quenchers counterscreen | inhibition, % at 6.75 µM | 1,300 tested, 8.5% active | AID 602125, 2011;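 note: ABL1-eGFP fusion protein alone without its partner RIN1-SBP; 0% = protein with vehicle and 100% = wells lacking protein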
* = called active by the depositor; x = no result shown; ! = not active in a repeat. Cut-off read from the data, not from the text of the source, unless noted: active = inhibition above about 6.5%; inactive = the rest.

SMILES	PKA-R2B act	Rin1 Abl inh	PKA-R1A act	UCH37 DUB inh	others
COc1ccccc1CCNC1C2CC3CC(C2)CC1C3 (configuration not stated)	-6	0	1	2
COC(=O)C1=C(c2cc3ccccc3o2)C[C@@H]2CC[C@H]1N2C(=O)NCCO	-8	0	-5	27*
Cc1cc(O)c2c(c1)C(=O)C13C(=C2O)C(=O)[C@H]2[C@@H](O)[C@@H]1[C@H]1[C@H](O)[C@@H]3C(=O)C3=C(O)c4c(O)cc(C)cc4C(=O)C312 (some centres not stated)	37*	10	17	28*
Cc1cc(C)cc(N2C(=O)/C(=C\c3ccc(N4CCN(C)CC4)o3)C(=O)NC2=S)c1	x	-4	x	24*
CCCOc1ccccc1C1SCC(=O)Nc2c1c(=O)[nH]n2C(C)CCC (configuration not stated)	-5	1	-4	-2
Cc1ccc(/C=C2/C(=O)NC(=O)N(CCc3ccc(F)cc3)C2=O)o1	24*	1	8	2	R2B FP artifact=2;PKA-R2B confirm=4
COC(=O)C1=C(c2ccc(-c3ccccc3)c(F)c2)C[C@@H]2CC[C@H]1N2C(=O)NCc1cccc2ccccc12	-6	1	-4	3
O=C1NC(=O)N(CCc2ccc(F)cc2)C(=O)/C1=C/c1ccco1	-2	0	6	1
O=C(O)c1cccc2c1NC(C(=O)O)C1CC(Sc3ccccc3[N+](=O)[O-])C(Cl)C21 (configuration not stated)	22*	11*	5	-16	R2B FP artifact=24*;PKA-R2B confirm=15;Rin1-Abl confirm=5;GFP quencher=20*
CCCn1cc(CN2CCCC(C(=O)c3cccc(OC)c3)C2)c(C)n1 (configuration not stated)	21*	4	8	5	R2B FP artifact=2;PKA-R2B confirm=1
N#CCCn1cc(C=C2C(=O)NC(=O)NC2=O)c(-c2ccccc2)n1	19*	2	10	2	R2B FP artifact=5;PKA-R2B confirm=2
Nc1ccc(C(=O)NN=C2CN3CCC2CC3)cc1	x	x	x	3
CCOP(=O)(OCC)C(NC(=O)c1ccccc1Cl)=C(Cl)Cl	19*	2	14	4	R2B FP artifact=7;PKA-R2B confirm=0
C#CCN(C)C(C)Cc1ccccc1 (configuration not stated)	19*	-1	-8	0	R2B FP artifact=1;PKA-R2B confirm=2
COc1cc2c(cc1OC)-c1c(OC)c(OC)cc3c1C(C2)N(C)CC3 (configuration not stated)	-4	-6	1	28*	UCH37 confirm=38
O=C1NC(=S)NC(=O)C1=Cc1cccn1-c1ccc(O)cc1	2	6	21*	5	R1A FP artifact=4;PKA-R1A act conf=1
COC(=O)C1=C(c2ccc(F)cc2F)C[C@@H]2CC[C@H]1N2C(=O)NCCNC(C)=O	16	2	0	25*
Brc1ccc2c(c1)CN(CC1CCCCC1)Cc1cnnn1-2	x	4	x	x
Cc1ccc(N2C(=O)/C(=C/c3ccc(CN(CCC#N)S(C)(=O)=O)o3)C(=O)NC2=S)cc1	-4	5.2*	0	7
COP(=O)(OC)C(C=O)=NNc1ccc([N+](=O)[O-])cc1	x	x	x	20*
Oc1ccc2c3c1O[C@H]1[C@@H](O)CC[C@@]4(O)[C@@H](C2)N(CC2CCC2)CC[C@]314	19*!	11*!	-9	4	R2B FP artifact=5;PKA-R2B confirm=3;Rin1-Abl confirm=-2;GFP quencher=-2
c1ccc(CN2COC3CCCCCC32)cc1 (configuration not stated)	x	-1	x	x
C=CCN1C(=O)/C(=C/c2ccc(N3CCOCC3)o2)C(=O)NC1=S	3	-13	6	11
CN1OC[C@@H]2CN[C@H](c3ccccc3Br)C[C@@H]21	-1	-1	-1	x
CC(=O)Nc1ccc([As](=O)(O)c2ccc([N+](=O)[O-])cc2)cc1	-10	-1	-7	-2
SMILES	PKA-R2B act	Rin1 Abl inh	PKA-R1A act	UCH37 DUB inh	others
C=CCN1CC[C@]23c4c5ccc(O)c4OC2[C@H](O)CC[C@@]3(O)[C@H]1C5 (some centres not stated)	1	-2	3	0
CCCC(C)n1[nH]c(=O)c2c1NC(=O)CSC2c1ccc(OC)cc1 (configuration not stated)	-3	-3	1	20*
CC(=NCCN1CCOCC1)c1c(O)n(Cc2ccccc2)c(=O)[nH]c1=O	-4	-2	-1	0
CN/C=C(/Cl)P(=O)(OC(C)C)OC(C)C	-2	-1	1	4
CCn1cc(CN2CCCC(C(=O)c3cccc(OC)c3)C2)c(C)n1 (configuration not stated)	2	4	5	3
CCOc1ccc(-n2c(-c3cccs3)nc3ccccc3c2=O)cc1	-15	3	-9	-15
CCn1nc(-c2cccs2)nc2c(=O)n(C)c(=O)nc1-2	-5	20*	-1	95*
O=C(c1c[nH]cc1-c1ccccc1)c1cccc2ccccc12	-11	-1	-2	5
CCCNC(=O)N1[C@H]2CC[C@@H]1C(C(=O)OC)=C(c1cc3ccccc3o1)C2	-4	0	-4	3
